Tests used:
[1] = target: Tissue-type plasminogen activator (Homo sapiens, UniProt P00750); assay: Inhibition of human tissue plasminogen activator
Coagulation factor XI = Coagulation factor XI (Homo sapiens, UniProt P03951); assay: Inhibition of human factor 11a
Prothrombin = Prothrombin (Homo sapiens, UniProt P00734); assay: Inhibition of human thrombin
Plasma kallikrein = Plasma kallikrein (Homo sapiens, UniProt P03952); assay: Inhibition of human plasma kallikrein; type: cell-free
[2] = Half life in dog at 0.2 mg/kg, po; type: ADME, organism-based, Canis lupus familiaris; set-up: dose 0.2 mg/kg, route oral; conditions: in vivo
[3] = Half life in dog at 0.5 mg/kg, iv; type: ADME, organism-based, Canis lupus familiaris; set-up: dose 0.5 mg/kg, route intravenous; conditions: in vivo
Method in brief: (§1)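 Dogs. Intravenous dose 0.5 mg/kg, used for clearance (L/kg/h), steady-state volume of distribution (L/kg) and iv half-life.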

Plasminogen = Plasminogen (Homo sapiens, UniProt P00747); assay: Inhibition of human Plasmin
Plasminogen, sequence (P00747 97-580 limits assumed): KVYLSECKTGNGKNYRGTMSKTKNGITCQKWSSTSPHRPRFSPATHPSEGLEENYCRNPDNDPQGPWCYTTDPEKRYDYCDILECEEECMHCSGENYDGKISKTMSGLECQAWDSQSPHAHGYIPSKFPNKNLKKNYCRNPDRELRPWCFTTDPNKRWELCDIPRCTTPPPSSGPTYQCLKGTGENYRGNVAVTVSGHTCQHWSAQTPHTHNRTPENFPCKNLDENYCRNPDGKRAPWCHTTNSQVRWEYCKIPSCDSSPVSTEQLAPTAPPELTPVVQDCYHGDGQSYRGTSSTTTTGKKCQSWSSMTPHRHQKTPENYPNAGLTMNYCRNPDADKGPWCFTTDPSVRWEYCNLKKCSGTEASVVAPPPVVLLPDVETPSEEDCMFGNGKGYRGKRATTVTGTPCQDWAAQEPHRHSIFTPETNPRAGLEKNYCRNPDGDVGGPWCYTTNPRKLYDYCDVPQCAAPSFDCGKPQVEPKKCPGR
Plasminogen, sequence (P00747 581-810 limits assumed): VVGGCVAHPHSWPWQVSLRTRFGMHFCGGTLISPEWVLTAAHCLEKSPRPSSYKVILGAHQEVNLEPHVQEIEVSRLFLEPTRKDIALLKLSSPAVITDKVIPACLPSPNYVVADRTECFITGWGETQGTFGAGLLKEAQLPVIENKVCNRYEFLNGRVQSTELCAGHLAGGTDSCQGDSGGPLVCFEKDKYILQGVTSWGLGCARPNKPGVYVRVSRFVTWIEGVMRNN

Coagulation factor X [4] = target: T1, Coagulation factor X (Homo sapiens, UniProt P00742); assay: Inhibition of human factor 10a in presence of tripeptide substrate at 37 degC
T1 sequence (P00742 41-179 limits assumed): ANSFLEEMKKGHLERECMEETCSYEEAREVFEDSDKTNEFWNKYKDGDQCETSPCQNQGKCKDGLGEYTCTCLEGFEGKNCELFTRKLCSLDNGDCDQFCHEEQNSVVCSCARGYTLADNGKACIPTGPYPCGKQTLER
T1 sequence (P00742 235-488 limits assumed): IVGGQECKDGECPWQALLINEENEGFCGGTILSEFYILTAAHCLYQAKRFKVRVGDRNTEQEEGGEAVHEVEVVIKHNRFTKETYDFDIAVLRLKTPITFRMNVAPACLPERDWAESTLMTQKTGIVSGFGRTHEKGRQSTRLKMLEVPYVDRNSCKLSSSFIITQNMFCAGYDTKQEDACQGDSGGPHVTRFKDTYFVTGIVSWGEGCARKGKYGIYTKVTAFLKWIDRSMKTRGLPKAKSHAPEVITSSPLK

[5] = Clearance in dog at 0.5 mg/kg, iv; type: ADME, organism-based, Canis lupus familiaris; set-up: dose 0.5 mg/kg, route intravenous; conditions: in vivo; method in brief: as §1
Coagulation factor X [6] = target: T1, Coagulation factor X; assay: Inhibition of human factor 10a in presence of saturating prothrombin at 37 degC
Method in brief: (§2)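 Purified human factor Xa. […] Prothrombinase-type inhibition measured with prothrombin as substrate at 25 °C, and with saturating prothrombin at 37 °C. Values are averages of at least 2 determinations.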

[7] = Permeability across Caco-2 cells; type: ADME, cell-based; conditions: human, read-out: permeability
Trypsin = Trypsin (Homo sapiens, UniProt P07477+P07478+P35030); assay: Inhibition of human trypsin; type: protein assay
[8] = target: Urokinase-type plasminogen activator (Homo sapiens, UniProt P00749); assay: Inhibition of human urokinase
[9] = Inhibition of human chymotrypsin
[10] = Bioavailability in dog at 0.2 mg/kg, po; type: ADME, organism-based, Canis lupus familiaris; conditions: in vivo; method in brief: as §1
Coagulation factor X [11] = target: T1, Coagulation factor X; assay: Inhibition of human factor 10a in presence of tripeptide substrate at 25 degC
Coagulation factor X [12] = target: T1, Coagulation factor X; assay: Inhibition of human factor 10a
[13] = target: Vitamin K-dependent protein C (Homo sapiens, UniProt P04070); assay: Inhibition of human activated protein C
Vitamin K-dependent protein C, sequence (P04070 43-197 limits assumed): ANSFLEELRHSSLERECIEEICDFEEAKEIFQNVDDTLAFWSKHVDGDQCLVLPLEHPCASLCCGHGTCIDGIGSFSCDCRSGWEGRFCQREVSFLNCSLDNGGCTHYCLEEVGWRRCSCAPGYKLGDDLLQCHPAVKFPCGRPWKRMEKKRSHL
Vitamin K-dependent protein C, sequence (P04070 212-461 limits assumed): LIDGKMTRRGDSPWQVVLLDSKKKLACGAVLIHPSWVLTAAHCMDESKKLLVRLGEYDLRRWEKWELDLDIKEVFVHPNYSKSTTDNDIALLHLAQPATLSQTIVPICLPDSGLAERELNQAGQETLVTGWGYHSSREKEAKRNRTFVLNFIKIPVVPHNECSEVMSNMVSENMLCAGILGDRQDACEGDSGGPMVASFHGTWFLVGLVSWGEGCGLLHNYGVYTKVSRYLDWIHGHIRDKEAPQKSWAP

[14] = Cytotoxicity against HEK cells; type: cell-based; conditions: Homo sapiens, HEK293
Coagulation factor X [15] = target: T1, Coagulation factor X; assay: Inhibition of human factor 10a in presence of prothrombin at 25 degC; method in brief: as §2
Liver microsomes = assay: Metabolic stability in human liver microsomes assessed as microsomal intrinsic clearance rate; type: ADME, Microsome
Method in brief: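 Human liver microsomes, 10-min incubation. Metabolic stability given as % compound remaining. Microsomal intrinsic clearance rate (nmol/min/mg) is based on the % remaining after 10 min.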

Coagulation factor VII = target: T2, Coagulation factor VII (Homo sapiens, UniProt P08709); assay: Inhibition of human factor 7a
T2 sequence (P08709 whole entry): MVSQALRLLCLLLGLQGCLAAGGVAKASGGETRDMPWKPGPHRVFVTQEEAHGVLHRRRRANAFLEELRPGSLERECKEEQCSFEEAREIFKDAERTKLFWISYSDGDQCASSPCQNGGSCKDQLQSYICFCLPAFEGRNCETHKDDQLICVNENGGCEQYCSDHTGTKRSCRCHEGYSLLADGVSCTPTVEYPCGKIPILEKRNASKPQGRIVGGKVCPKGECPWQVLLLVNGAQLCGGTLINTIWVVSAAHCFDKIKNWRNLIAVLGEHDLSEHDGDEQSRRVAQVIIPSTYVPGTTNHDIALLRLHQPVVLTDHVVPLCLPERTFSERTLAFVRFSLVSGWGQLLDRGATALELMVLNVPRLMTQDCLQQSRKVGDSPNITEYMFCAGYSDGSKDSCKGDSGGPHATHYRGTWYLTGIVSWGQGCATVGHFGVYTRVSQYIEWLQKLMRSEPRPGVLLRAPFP

[16] = Volume of distribution at steady state in dog at 0.5 mg/kg, iv; type: ADME, organism-based, Canis lupus familiaris; set-up: dose 0.5 mg/kg, route intravenous; conditions: in vivo, read-out: Vdss; method in brief: as §1

Plasma kallikrein, sequence (P03952 20-390 limits assumed): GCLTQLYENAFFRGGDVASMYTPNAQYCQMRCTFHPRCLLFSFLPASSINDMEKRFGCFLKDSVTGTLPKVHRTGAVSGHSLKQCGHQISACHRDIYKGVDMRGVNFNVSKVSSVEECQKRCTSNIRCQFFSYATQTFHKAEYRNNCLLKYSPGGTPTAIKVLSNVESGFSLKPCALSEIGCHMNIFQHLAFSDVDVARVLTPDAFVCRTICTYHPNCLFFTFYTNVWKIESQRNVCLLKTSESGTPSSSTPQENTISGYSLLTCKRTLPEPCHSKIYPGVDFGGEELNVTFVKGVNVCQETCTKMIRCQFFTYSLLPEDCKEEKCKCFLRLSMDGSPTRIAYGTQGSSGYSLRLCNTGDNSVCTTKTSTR
Plasma kallikrein, sequence (P03952 391-638 limits assumed): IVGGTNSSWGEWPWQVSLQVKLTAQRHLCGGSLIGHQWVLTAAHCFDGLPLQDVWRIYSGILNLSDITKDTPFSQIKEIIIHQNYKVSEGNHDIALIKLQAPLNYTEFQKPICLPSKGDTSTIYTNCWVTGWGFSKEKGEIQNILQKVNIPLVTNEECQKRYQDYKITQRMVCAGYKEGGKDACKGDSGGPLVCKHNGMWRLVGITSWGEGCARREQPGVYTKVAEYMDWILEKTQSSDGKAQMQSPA
Coagulation factor XI, sequence (P03951 19-387 limits assumed): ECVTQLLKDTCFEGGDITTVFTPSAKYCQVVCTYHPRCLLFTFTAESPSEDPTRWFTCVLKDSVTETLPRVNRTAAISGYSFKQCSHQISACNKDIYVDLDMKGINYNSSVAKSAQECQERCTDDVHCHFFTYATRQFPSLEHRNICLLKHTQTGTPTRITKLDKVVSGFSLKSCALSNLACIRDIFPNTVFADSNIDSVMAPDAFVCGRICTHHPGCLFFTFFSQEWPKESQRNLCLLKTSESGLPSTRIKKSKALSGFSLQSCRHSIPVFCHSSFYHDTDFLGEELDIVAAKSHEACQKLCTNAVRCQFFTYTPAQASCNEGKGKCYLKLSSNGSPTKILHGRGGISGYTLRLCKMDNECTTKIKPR
Coagulation factor XI, sequence (P03951 388-625 limits assumed): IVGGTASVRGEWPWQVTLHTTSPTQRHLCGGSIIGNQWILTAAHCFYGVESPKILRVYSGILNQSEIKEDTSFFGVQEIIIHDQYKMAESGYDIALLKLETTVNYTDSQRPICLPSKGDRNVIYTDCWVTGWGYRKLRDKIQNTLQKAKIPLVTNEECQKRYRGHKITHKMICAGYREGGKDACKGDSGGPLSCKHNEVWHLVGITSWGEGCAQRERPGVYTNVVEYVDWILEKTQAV
Tissue-type plasminogen activator, sequence (P00750 whole entry): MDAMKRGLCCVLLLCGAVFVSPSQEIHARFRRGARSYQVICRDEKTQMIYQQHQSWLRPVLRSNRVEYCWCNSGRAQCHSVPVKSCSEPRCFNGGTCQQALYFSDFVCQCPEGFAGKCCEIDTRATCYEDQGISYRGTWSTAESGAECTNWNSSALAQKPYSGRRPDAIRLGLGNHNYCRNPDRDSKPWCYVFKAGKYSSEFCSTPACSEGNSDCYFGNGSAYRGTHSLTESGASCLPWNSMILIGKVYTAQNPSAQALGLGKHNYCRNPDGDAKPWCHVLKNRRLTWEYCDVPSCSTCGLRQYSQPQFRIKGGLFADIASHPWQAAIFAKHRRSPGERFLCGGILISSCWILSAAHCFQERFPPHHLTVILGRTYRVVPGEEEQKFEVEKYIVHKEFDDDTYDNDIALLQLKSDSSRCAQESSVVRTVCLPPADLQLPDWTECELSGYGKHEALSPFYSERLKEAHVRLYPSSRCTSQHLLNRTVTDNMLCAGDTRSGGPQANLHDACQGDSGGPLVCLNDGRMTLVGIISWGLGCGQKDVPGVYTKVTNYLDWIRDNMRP

## CCOC(=O)N1C[C@H](NC(=O)c2ccc(-n3ccccc3=O)cc2)[C@H](NC(=O)c2ccc(Cl)s2)C1
[1]
  Ki: > 21 µM
Coagulation factor XI
  Ki: 7.38 µM
Prothrombin
  Ki: 4.02 µM
Plasma kallikrein
  Ki: > 6 µM
[2]
  half-life: 162 min
[3]
  half-life: 84 min
Plasminogen
  Ki: > 22 µM
Coagulation factor X [4]
  Ki: 2.6 nM
[5]
  clearance: 43.3 mL/min/kg
Coagulation factor X [6]
  Ki: 30 nM
[7]
  Papp: 2.5 ×10⁻⁶ cm/s
Trypsin
  Ki: > 5 µM
[8]
  Ki: > 14 µM
[9]
  Ki: > 20 µM
[10]
  bioavailability: 25%
Coagulation factor X [11]
  Ki: 0.73 nM
Coagulation factor X [12]
  Ki: 0.5 nM
[13]
  Ki: > 21 µM
[14]
  IC50: > 100 µM
Coagulation factor X [15]
  Ki: 7.5 nM
Liver microsomes
  CL: 0 nmol/mg/min
Coagulation factor VII
  Ki: > 11 µM
[16]
  Vd: 2.4 L/kg
